Test results: ChEMBL document CHEMBL4118144, “Design, Synthesis, and Testing of Potent, Selective Hepsin Inhibitors via Application of an Automated Closed-Loop Optimization Platform” (J Med Chem, 2018)
The source made the active and inactive calls. No cut-off for these calls is given here.

Assays:
Homo sapiens [1] = species on record: Homo sapiens; assay: Selectivity ratio of IC50 for recombinant C-terminal His10-tagged human uPA (M1 to L431 residues) to IC50 for recombinant C-terminal His10-tagged human Hepsin (R45 to […] residues) D161E/ R162K double mutant by automated fluorescence assay
[2] = Chromatographic hydrophobicity index, log D of the compound at pH 7 by HPLC/UV analysis; type: physicochemical; conditions: buffer
Serine protease hepsin [3] = biological target: T1, Serine protease hepsin (Homo sapiens, UniProt P05981, D161E/R162K); assay: Inhibition of recombinant C-terminal His10-tagged human Hepsin (R45 to […] residues) D161E/ R162K double mutant expressed in mouse NS0 cells using Boc-QRR-AMC as substrate after 15 mins by automated fluorescence assay
Summary of the method: (§1)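 On-line assay integrated with the flow-synthesis platform: a 20 µL aliquot of each product solution captured automatically, HPLC-purified, then diluted and assayed.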

[4] = biological target: T2, Urokinase-type plasminogen activator (Homo sapiens, UniProt P00749); assay: Inhibition of recombinant C-terminal His10-tagged human uPA (M1 to L431 residues) expressed in mouse NS0 cells using Z-GGR-AMC as substrate after 15 mins by automated fluorescence assay; summary of the method: as §1
Serine protease hepsin [5] = biological target: T1, Serine protease hepsin; assay: Inhibition of recombinant C-terminal His10-tagged human Hepsin (R45 to […] residues) D161E/ R162K double mutant expressed in mouse NS0 cells using Boc-QRR-AMC as substrate after 15 mins by manual fluorescence assay
Homo sapiens [6] = species on record: Homo sapiens; assay: Selectivity ratio of IC50 for recombinant C-terminal His10-tagged human uPA (M1 to L431 residues) to IC50 for recombinant C-terminal His10-tagged human Hepsin (R45 to […] residues) D161E/ R162K double mutant by manual fluorescence assay
[7] = biological target: T2, Urokinase-type plasminogen activator; assay: Inhibition of recombinant C-terminal His10-tagged human uPA (M1 to L431 residues) expressed in mouse NS0 cells using Z-GGR-AMC as substrate after 15 mins by manual fluorescence assay
Serine protease hepsin [8] = biological target: T3, Serine protease hepsin (Homo sapiens, UniProt P05981); assay: Inhibition of hepsin-mediated conversion of Pro-HGF into active form in human HCC1937 cells assessed as decrease in MET phosphorylation at 100 nM preincubated for 30 mins followed by recombinant human pro-HGF addition measured after 30 mins by immunoblot method; type: cell-based
T3 sequence (P05981 1-162 limits assumed): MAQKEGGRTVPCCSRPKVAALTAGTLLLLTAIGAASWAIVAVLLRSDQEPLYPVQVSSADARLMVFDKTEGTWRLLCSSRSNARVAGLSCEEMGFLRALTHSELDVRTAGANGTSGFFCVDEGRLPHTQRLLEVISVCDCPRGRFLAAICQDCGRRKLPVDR
T3 sequence (P05981 163-417 limits assumed): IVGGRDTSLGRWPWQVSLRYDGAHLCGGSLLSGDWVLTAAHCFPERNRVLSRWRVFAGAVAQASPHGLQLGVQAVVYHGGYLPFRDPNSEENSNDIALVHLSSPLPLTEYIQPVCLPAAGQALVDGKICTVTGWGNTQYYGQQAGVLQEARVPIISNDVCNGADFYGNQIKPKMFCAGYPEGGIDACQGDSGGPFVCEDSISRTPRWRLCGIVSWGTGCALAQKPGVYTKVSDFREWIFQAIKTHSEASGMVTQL
Summary of the method: (§2)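 Hs578T or HCC1937 breast cells incubated with DMSO or inhibitor, then 50 ng/mL recombinant human Pro-HGF added; MET pathway activation (phospho-MET) assessed by immunoblotting.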

Serine protease hepsin [9] = biological target: T3, Serine protease hepsin; assay: Inhibition of hepsin-mediated conversion of Pro-HGF into active form in human Hs578T cells assessed as decrease in MET phosphorylation at 100 nM preincubated for 30 mins followed by recombinant human pro-HGF addition measured after 30 mins by immunoblot method; type: cell-based; summary of the method: as §2
Serine protease hepsin [10] = biological target: T3, Serine protease hepsin; assay: Inhibition of doxycycline induced Hepsin in human MCF10A cells using Boc-QRR-AMC as substrate preincubated for 24 hrs followed by doxycycline induction for 24 hrs and subsequent addition of substrate by fluorescence assay; type: cell-based
Serine protease hepsin [11] = biological target: T3, Serine protease hepsin; assay: Inhibition of hepsin-mediated conversion of Pro-HGF into active form in human Hs578T cells assessed as decrease in MET phosphorylation at 1 to 10 uM preincubated for 30 mins followed by recombinant human pro-HGF addition measured after 30 mins by immunoblot method; type: cell-based; summary of the method: as §2
Serine protease hepsin [12] = biological target: T3, Serine protease hepsin; assay: Inhibition of doxycycline induced Hepsin in human MCF10A cells assessed as prevention in loss of HAI-1 level at 10 uM preincubated for 30 mins followed by doxycycline addition measured after 6 hrs by Immunoblot assay; type: cell-based
Summary of the method: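 MCF10A-Indu20-hepsin cells (Dox-inducible hepsin) pretreated 30 min with compound or DMSO, then hepsin induced with 100 ng/mL doxycycline for 6 h; HAI-1 protein scored by immunoblot.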

[13] = biological target: T2, Urokinase-type plasminogen activator; assay: Inhibition of uPA (unknown origin)
Summary of the method: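 uPA inhibition was run as an on-line biochemical assay integrated into the automated flow-synthesis platform. A 20 µL aliquot of each product solution was automatically captured, HPLC-purified, diluted and assayed. Some samples were instead screened manually, either from platform-synthesized material or from off-line synthesis. The read-out is IC50.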

Cc1ccc(NC(=O)N[C@@H](C(=O)Nc2ccc(C(=N)N)cc2)C2CCCCC2)cc1
Ratio IC50 (Homo sapiens [1]): 22 | chromatographic logD [2]: 1.5 | IC50 (Serine protease hepsin [3]): 2 µM | IC50 [4]: 43 µM

N=C(N)c1ccc(C[C@@H](NC(=O)CNS(=O)(=O)c2ccc3ccccc3c2)C(=O)N2CCCCC2)cc1
IC50 (Serine protease hepsin [3]): 4.46 µM

N=C(N)c1cccc(C[C@H](NS(=O)(=O)c2ccc3ccccc3c2)C(=O)N2CCCC(C(=O)NCc3cccs3)C2)c1 (stereo not given in full)
IC50 (Serine protease hepsin [5]): 0.33 µM | Ratio IC50 (Homo sapiens [6]): 18 | IC50 (Serine protease hepsin [3]): 0.676 µM | IC50 [7]: 6 µM | IC50 [4]: 2.43 µM

Cc1ccc(S(=O)(=O)N(C)C(CC(C)C)C(=O)Nc2ccc(C(=N)N)cc2)cc1 (stereo not given)
Ratio IC50 (Homo sapiens [1]): < 1 | chromatographic logD [2]: 1.8 | IC50 (Serine protease hepsin [3]): > 19 µM | IC50 [4]: 24 µM

N=C(N)c1ccc(/C=C2\CCCC/C(=C\c3ccc(C(=N)N)cc3)C2=O)cc1
IC50 (Serine protease hepsin [3]): 0.272 µM | IC50 [4]: 0.484 µM

Cc1ccc(S(=O)(=O)NC(CC2CCCC2)C(=O)Nc2ccc(C(=N)N)cc2)cc1 (stereo not given)
Ratio IC50 (Homo sapiens [1]): 23 | chromatographic logD [2]: 1.5 | IC50 (Serine protease hepsin [3]): 0.7 µM | IC50 [4]: 16 µM

C[C@@H](Oc1cc(-c2cnn(C3CCNCC3)c2)cnc1N)c1c(Cl)ccc(F)c1Cl
inhibition (Serine protease hepsin [8]): Active | inhibition (Serine protease hepsin [9]): Active

COc1ccc(S(=O)(=O)N[C@@H](C(=O)Nc2ccc(C(=N)N)cc2)C2CCCCC2)cc1
Ratio IC50 (Homo sapiens [1]): 40 | chromatographic logD [2]: 1.3 | IC50 (Serine protease hepsin [3]): 0.3 µM | IC50 [4]: 12 µM

Cc1ccc(S(=O)(=O)NCC(Cc2ccccc2)C(=O)Nc2ccc(C(=N)N)cc2)cc1 (stereo not given)
Ratio IC50 (Homo sapiens [1]): 0.3 | chromatographic logD [2]: 1.6 | IC50 (Serine protease hepsin [3]): 3 µM | IC50 [4]: 1 µM

CCCCC(NS(=O)(=O)c1ccc(C)cc1)C(=O)Nc1ccc(Br)cc1 (stereo not given)
Ratio IC50 (Homo sapiens [1]): 1 | IC50 (Serine protease hepsin [3]): 58 µM | IC50 [4]: 58 µM

Cc1ccc(S(=O)(=O)N[C@H](C(=O)Nc2ccc(C(=N)N)cc2)C2CCCCC2)cc1
IC50 (Serine protease hepsin [5]): 0.22 µM | chromatographic logD [2]: 1.3

Cc1ccc(S(=O)(=O)NC(C(=O)Nc2ccc(C(=N)N)cc2)C2CCCC2)cc1 (stereo not given)
Ratio IC50 (Homo sapiens [1]): 74 | chromatographic logD [2]: 0.4 | IC50 (Serine protease hepsin [3]): 0.86 µM | IC50 [4]: 64 µM

Cc1ccc(S(=O)(=O)NC(CC(C)C)C(=O)Nc2ccc(C(=N)N)cc2)cc1 (stereo not given)
Ratio IC50 (Homo sapiens [1]): 12 to 33 | chromatographic logD [2]: 1.2 | IC50 (Serine protease hepsin [3]): 0.6 to 0.9 µM | IC50 [4]: 11 to 20 µM

N=C(N)c1ccc(NC(=O)[C@H](NS(=O)(=O)c2ccc(C(F)(F)F)cc2)C2CCCCC2)cc1
IC50 (Serine protease hepsin [5]): 0.85 µM | Ratio IC50 (Homo sapiens [6]): > 2300 | Ratio IC50 (Homo sapiens [1]): 7 | chromatographic logD [2]: 1.7 | IC50 (Serine protease hepsin [3]): 0.68 µM | IC50 (Serine protease hepsin [10]): 3.15 µM | IC50 [7]: > 1950 µM | inhibition (Serine protease hepsin [11]): Active | inhibition (Serine protease hepsin [12]): inactive | IC50 [4]: 4.7 µM

CN(C)C(=O)N1CCN(C(=O)[C@@H](Cc2cccc(C(=N)N)c2)NS(=O)(=O)c2ccc3ccccc3c2)CC1
IC50 [13]: > 10 µM | IC50 (Serine protease hepsin [3]): 6.55 µM

Cc1ccc(C(=O)N[C@@H](C(=O)Nc2ccc(C(=N)N)cc2)C2CCCCC2)cc1
Ratio IC50 (Homo sapiens [1]): 5 | chromatographic logD [2]: 1.7 | IC50 (Serine protease hepsin [3]): 5 µM | IC50 [4]: 24.5 µM

Cc1ccc(S(=O)(=O)NC(CCc2ccccc2)C(=O)Nc2ccc(C(=N)N)cc2)cc1 (stereo not given)
IC50 (Serine protease hepsin [5]): 0.87 µM | Ratio IC50 (Homo sapiens [6]): 30 | IC50 (Serine protease hepsin [3]): 1.13 µM | IC50 [7]: 26 µM | IC50 [4]: > 10 µM

Cc1ccc(S(=O)(=O)NC(C(=O)Nc2ccc(C(=N)N)cc2)c2ccccc2)cc1 (stereo not given)
IC50 (Serine protease hepsin [5]): 0.25 µM | chromatographic logD [2]: 0.9 | IC50 [7]: 60 µM

Cc1ccc(S(=O)(=O)NC(CC(=O)Nc2ccc(C(=N)N)cc2)C2CCCCC2)cc1 (stereo not given)
Ratio IC50 (Homo sapiens [1]): 6 | chromatographic logD [2]: 1.4 | IC50 (Serine protease hepsin [3]): 11 µM | IC50 [4]: 68 µM

Cc1ccc(S(=O)(=O)NC(C(=O)Nc2ccc(C(=N)N)cc2)C(C)C)cc1 (stereo not given)
Ratio IC50 (Homo sapiens [1]): 4 | chromatographic logD [2]: 0.8 | IC50 (Serine protease hepsin [3]): 1.8 µM | IC50 [4]: 7.2 µM

N=C(N)c1ccc(NC(=O)[C@H](NS(=O)(=O)c2ccccc2)C2CCCCC2)cc1
Ratio IC50 (Homo sapiens [1]): 20 | chromatographic logD [2]: 1.2 | IC50 (Serine protease hepsin [3]): 1.1 µM | IC50 [4]: 22 µM

COC(=O)N1CCN(C(=O)[C@H](Cc2cccc(C(=N)N)c2)NS(=O)(=O)c2ccc3ccccc3c2)CC1
IC50 (Serine protease hepsin [3]): 6.19 µM

CCCCC(NS(=O)(=O)c1ccc(C)cc1)C(=O)Nc1cccc(C(=N)N)c1 (stereo not given)
Ratio IC50 (Homo sapiens [1]): 0.26 | chromatographic logD [2]: 1.1 | IC50 (Serine protease hepsin [3]): 73 µM | IC50 [4]: 19 µM

Cc1ccc(S(=O)(=O)N2CCCC2C(=O)Nc2ccc(C(=N)N)cc2)cc1 (stereo not given)
Ratio IC50 (Homo sapiens [1]): 3 to 9 | chromatographic logD [2]: 0.5 | IC50 (Serine protease hepsin [3]): 1.5 to 3 µM | IC50 [4]: 5.3 to 28 µM

CCCCC(NS(=O)(=O)c1ccc(C)cc1)C(=O)Nc1ccc(C(=N)N)cc1F (stereo not given)
Ratio IC50 (Homo sapiens [1]): 9 | chromatographic logD [2]: 1.4 | IC50 (Serine protease hepsin [3]): 0.9 µM | IC50 [4]: 8 µM

CCCCC(NS(=O)(=O)c1ccc(C)cc1)C(=O)Nc1ccc(C(=N)N)cc1 (stereo not given)
Ratio IC50 (Homo sapiens [1]): 3 to 10 | chromatographic logD [2]: 1.2 | IC50 (Serine protease hepsin [3]): 0.5 to 0.9 µM | IC50 [4]: 3 to 5 µM

N=C(N)c1ccc(NC(=O)[C@H](NS(=O)(=O)c2ccc(Cl)cc2)C2CCCCC2)cc1
Ratio IC50 (Homo sapiens [1]): 180 | chromatographic logD [2]: 1.5 | IC50 (Serine protease hepsin [3]): 0.1 µM | IC50 [4]: 18 µM

CC1CNc2c(cccc2S(=O)(=O)N[C@@H](CCCN=C(N)N)C(=O)N2CC[C@H](C)CC2C(=O)O)C1 (stereo not given in full)
IC50 (Serine protease hepsin [3]): > 10 µM

N=C(N)NCCC[C@@H](NC(=O)c1ccc2ccccc2c1O)C(=O)N1CCC[C@@H]1C(N)=O
IC50 (Serine protease hepsin [3]): > 10 µM

Cc1ccc(S(=O)(=O)NC(C(=O)Nc2ccc(C(=N)N)cc2)C2CCOCC2)cc1 (stereo not given)
Ratio IC50 (Homo sapiens [1]): > 13 | chromatographic logD [2]: 0.4 | IC50 (Serine protease hepsin [3]): 1.4 µM | IC50 [4]: > 19 µM

CCOC(=O)c1ccc(OC(=O)CCCCCNC(=N)N)cc1 [GABEXATE]
IC50 (Serine protease hepsin [3]): 0.383 µM

N=C(N)c1ccc2cc(OC(=O)c3ccc(N=C(N)N)cc3)ccc2c1 [NAFAMOSTAT]
IC50 (Serine protease hepsin [3]): 0.005 µM

COC(=O)C(Cc1cccc(C(=N)N)c1)NC(=O)CNS(=O)(=O)c1ccc(C)cc1 (stereo not given)
IC50 (Serine protease hepsin [3]): 3.14 µM | IC50 [4]: > 10 µM
